Results: the EternaBench riboswitch data

System: MS2 coat protein
Assay: apparent Kd, MS2 coat protein; higher = weaker binding; RNA-MaP array; FMN 200 µM where present
Method in brief: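 The apparent Kd is reported as the median of filtered per-cluster binding-curve fits. To get these curves, designs transcribed by stalled E. coli RNA polymerase on Illumina sequencing-chip clusters were titrated with SNAP-549-labelled MS2 coat protein from 0.7 or 1.5 nM, doubling to 3 µM. Titrations were run without and then with constant ligand in 100 mM Tris-HCl pH 7.5, 80 mM KCl, 4 mM MgCl2, BSA, DTT, yeast tRNA and Tween-20, and green signal was normalised to red-channel RNA signal and control-cluster median Fmax.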

[1] = designed as: OFF switch for flavin mononucleotide, no ligand
[2] = ligand present: flavin mononucleotide, designed as: OFF switch for flavin mononucleotide
[3] = designed as: ON switch for flavin mononucleotide, no ligand
[4] = ligand present: flavin mononucleotide, designed as: ON switch for flavin mononucleotide

| Sequence | apparent Kd [1] | apparent Kd [2] | apparent Kd [3] | apparent Kd [4] |
| --- | --- | --- | --- | --- |
| CUAAAAGUCGAGGAUAUGCACCGGCUUUUUGACGCAGAAGGCGACACAUGAGGAUCACCCAUGUCGGUACGCGA | 12.2 nM | 13 nM | – | – |
| AAGCACAGAGGAUAUACAAUCCUCAGUGGGUCUGGCGAGCCACAUGAGGAUCACCCAUGUAGAAGGCUGGGCUC | 11.8 nM | 14.6 nM | – | – |
| AGACGGAGCUGAGGAUAUACAUGAGGAUCACCCAUGUAAGAUCUCCAGGAAACUGGAGAUCAAAAGUAGAAGGCAGCUCCGUCA | 15.1 nM | 23.1 nM | – | – |
| AACAGUACAGGAUAUACAUGAGGAUCACCCAUGUGAUAAUUAAGUGGCGUACCACAAAGUAGAAGGGUACUGGA | 37.9 nM | 153 nM | – | – |
| ACGUGGAGUCCGCAACAGAACACACAGGAUAUGAGUGGGCACAUGAGGAUCACCCAUGUUACGGAUCAGAAGGGUGUGCUCAUG | – | – | 449 nM | 56.3 nM |
| GGAGGAGGUGUAGGAUAUAUAGAGGAGGGAGGGAUAGAAGGACAUGAGGAUCACCCAUGUGAGGAGGAGGAGGGAGGGAGGAGG | 13.4 nM | 11.9 nM | – | – |
| AUGUUAUAUGAAGGAUAUACUUAACAUGAGGAUCACCCAUGUGGUGUUGUGAGUGAGUGAGUUUAGUAGAAGGUCAAUUCUUUU | 256 nM | 263 nM | – | – |
| GGAUUACAUGAGGAUCACCCAUGUGAGGAUAUCGAUGUCCUGGGUGGAGUGCGGGACUCGAGAAGGCACUUGGA | 60.5 nM | 229 nM | – | – |
| AGCGGCGCAGACCACCGCAAAACCAGAAGGACAUGAGGAUCACCCAUGUAACAAAACAGGGCAAUGUAGGAUAUGGCAAACCCA | 11.1 nM | 12.6 nM | – | – |
| ACUUUAUAUGAGAAGGUGAAGUGGAAACAUGAGGAUCACCCAUGUAAUACGAAGCGUAUUUUUAUCAAGGAUAUCAUAUAAAGA | – | – | 10.8 nM | 8.81 nM |
| UCCUUCUGUUGAGGAUAUGUAAGACAGCGACUGCUAUUGCGGCACGCUGAUACAGAAGGCAACAUGAGGAUCACCCAUGUUCAA | 22.9 nM | 199 nM | – | – |
| CGAUAACAUAGUUAUCCGUAACGGACAUGAGGAUCACCCAUGUAGGAUAUGUUACUCAACGAGUAACAGAAGGACAUGAGUCCU | 11.8 nM | 54 nM | – | – |
| UUCUUACAUGAGGAUCACCCAUGUCAGGAUAUCUCCGCACUGCGCUUGCGCAGUGCAUAGAGAAGGGACAGGCU | 55 nM | 50.2 nM | – | – |
| GCACAUGGCAUAGGAUAUAGAACUAUACAUUAUAUAGGUAGUGUCACAACACUAGAAGGAUGAAACAUGAGGAUCACCCAUGUA | – | – | 14.9 nM | 12.2 nM |
| AUUUAGAGAGGAUAUAUAAUGUGAAACAUGAGGAUCACCCAUGUAAUAUUAUGGAUGUAAAUAGAAGGCUCAUUUA | 32.7 nM | 27.7 nM | – | – |
| CGUUAUUCAGGAUAUGGUGUGUUAUACAUGAGGAUCACCCAUGUAGAUCCUGGUUAGGCCUCAGAAGGGAAUGUUC | 165 nM | 145 nM | – | – |
| UUAAUUUGAUGAUAUUAUGACAUUAGAAGGCUGUACAUGUUGAUACAUGAGGAUCACCCAUGUAUAGAGGAUAUAGACAAUUUU | 40.9 nM | 91.7 nM | – | – |
| GUGUACAGAGGAUAUAUAUGAGCAUGGAAACAUGCAUCUUCACAUGAGGAUCACCCAUGUAGAAGGCUGUACAC | 15.7 nM | 49.2 nM | – | – |
| AGCAAGUCAGGAUAUGCGAAGUCAGGACACACACUGACGAAGCAGAAGGGACAUGAGGAUCACCCAUGUAAGCA | 29.1 nM | 42.9 nM | – | – |

| Sequence | apparent Kd [1] | apparent Kd [2] | apparent Kd [3] | apparent Kd [4] |
| --- | --- | --- | --- | --- |
| CAUAGGCGAGGAUAUACAUGAGGAUCACCCAUGUAAGGAAACCUGGCAGACUCAGAAUGUAGAAGGCGCACUGA | 21.6 nM | 41 nM | – | – |
| CCAUCGGAAGGAUAUACAUGAGGAUCACCCAUGUGCGAGCCCGCGCUCUCGGGAAGAUGUAGAAGGUUCAAGAA | 35.9 nM | 36.3 nM | – | – |
| AAUAUAAGAGCUGGACUCAAAAGAACAUGAGGAUCACCCAUGUAGGAUAUCAGCACGAUAAGUGCUGAGAAGGACAACCAGCUC | 14.4 nM | 15.2 nM | – | – |
| UAUGGUAAAGUCAGGAUAUACGUGCAGUUUUCUGGGUAGAAGGGACAUGAGGAUCACCCAUGUAUGGUAGUGUU | 118 nM | 142 nM | – | – |
| GGAAAUCAUGUAGGAUAUGCAUGGCGAAGCUACGCAGAAGGACAUGAGGAUCACCCAUGUUAUAGCUACCCAGUUCGGUGGCAA | 133 nM | 180 nM | – | – |
| UGUCAUAUAUAGAAGGGUAGUAGGGUUUUACAUGAGGAUCACCCAUGUAUUAUAGGAUAUGUGUAUAGUUUUUAUUCAAGUAUA | 32.8 nM | 25.4 nM | – | – |
| AUAAAACAUGAGGAUCACCCAUGUCAACAAAGUCGAGGAUAUGGGCAAAUAAAAUAAGAACCAGAAGGCGAAUAAU | – | – | 398 nM | 36.6 nM |
| UUUUUGUGAGGAUAUUAGUAGUAAAAAAAUAAAAUUACUACUGAGAAGGCACAUGAGGAUCACCCAUGUUCCUC | 35.7 nM | 174 nM | – | – |
| AUAUAGAUGGUCAGGAUAUGCUAGUGGUAACAGUAGCAGAAGGGACAUGAGGAUCACCCAUGUAGAUACUGCUC | 18 nM | 32.2 nM | – | – |
| AAGUAGGGAGGAUAUACAUAGAUACAGAUUCAUGUAGAACUACAUGAGGAUCACCCAUGUAGAAGGCCCUAAUA | 31.6 nM | 193 nM | – | – |
| GCAGUAAAUAAAUGCACAUGAGGAUCACCCAUGUGGGAGGCACAGGAUAUCGUAUCAUAGUAGUACGAGAAGGGUGAUAAUCUC | – | – | 370 nM | 64.2 nM |
| CCGGAGACGGGUAGCCUGACAUGAGGAUCACCCAUGUGAUCCUAGGAUAUGGAUCCUAAUUGGAUCCAGAAGGAGGUUGGCUAC | – | – | 1210 nM | 392 nM |
| UAUUGCGCCGUAAAAUAACACAUGAGGAUCACCCAUGUGACACAGGAUAUGACCAGAUCAGAAAGUCAGAAGGGUGAAAACGGC | – | – | 99.6 nM | 21.6 nM |
| CAUGUGUAAGGAUAUGACAAUGGUAUCUUCGGAUACCAUUGUCAGAAGGUACAUGAGGAUCACCCAUGUACAUC | 14.3 nM | 16.8 nM | – | – |
| CAGUACUGAGGAUAUACAUGAGGAUCACCCAUGUGGUUAAGCUAGGAAACUAGCAAAUGUAGAAGGCAGUACUG | 240 nM | 85.1 nM | – | – |
| GGACGUCACAUGAACAUGAGGAUCACCCAUGUAAAUUCUCAUGAGGAUAUGGAACCUAAUUGGUUCCAGAAGGCAUGGACGUCC | – | – | 1270 nM | 381 nM |
| ACAUUCACUCGACUGGUUCUUAACAUGAGGAUCACCCAUGUAGAGGAUAUAGGAAUUCUGGGUUCCUAGAAGGCUACGUGAGUG | 15.9 nM | 76.7 nM | – | – |
| UCAUUUACCACAGGAUAUAUUCAUAUACAGUUGUUUGGCUCUUACAUGUUAGUAGAAGGGUGCAACAUGAGGAUCACCCAUGUA | – | – | 298 nM | 163 nM |
| AAUAAGUGAGGAUAUACGAAAUAAAUAAAUAAAUAAAUAAAGUAGAAGGCACAUGAGGAUCACCCAUGUAAUAA | 34.6 nM | 29 nM | – | – |

| Sequence | apparent Kd [1] | apparent Kd [2] | apparent Kd [3] | apparent Kd [4] |
| --- | --- | --- | --- | --- |
| AGUGUCAUCGAGAAGGCCUUGACAUGAGGAUCACCCAUGUUGUAACAUGGGAGGAUAUCGAUGAUACAGCUACGUUUCGUAGCA | – | – | 625 nM | 47.3 nM |
| AUGCUAGUGUGAGGAUAUUAACAUGAGGAUCACCCAUGUUGGAAGAUCAUGACGAUCACGCAUGAUAAGAAGGUACAUUAGCAU | 40.8 nM | 94.9 nM | – | – |
| ACAUACUCUCGAGGAUAUCGUAUGGAAAAGAAACGAGAAGGCGAAUGUUAAUUUCUAAUACAUGACAUGAGGAUCACCCAUGUA | – | – | 30.4 nM | 27.3 nM |
| GUAGCAUAAUCAGGAUAUUCAGAGAAUAAAUAAACAUGAGGAUCACCCAUGUGGCGAAAGCCUAGGGAGAAGGGAUAAUGCUAC | – | – | 118 nM | 24.8 nM |
| UUAGUCAUGUGACGUGUUGACAUUCCAGAAGGGCCACAUGAGGAUCACCCAUGUCGAAGAAACAGGCAGGAUAUGGACCAAUGG | – | – | 43 nM | 11.2 nM |
| GGUACUCAAAGAGUACCAAUACGAACAUGAGGAUCACCCAUGUAGGAUAUGCUACUCAAAGAGUAGCAGAAGGACAUGUGCUUA | 25.9 nM | 135 nM | – | – |
| ACGACAAAAGUCGAACGAUGUAGCAGAAGGACAUGAGGAUCACCCAUGUAAAAUGUAACAGCCAUGUAGGAUAUGCAAAAUCGA | 37.7 nM | 159 nM | – | – |
| CUUUAGUGAGGAUAUGUGGCUUCGAUCGUGAGAUCGAGGCUACAGAAGGCACAUGAGGAUCACCCAUGUACCUU | 14.3 nM | 17 nM | – | – |
| UUACCUCAUGAGAAGGCGAUCAUGAAACAUGAUCGAGGAUAUCAUGUAAACAUGAGGAUCACCCAUGUAUGGGUAUUAUGGUAG | – | – | 198 nM | 56.8 nM |
| ACAUAGUGAGGAUAUGCUGCUCGUCACUUGCGUGAUGAGUAGCAGAAGGCACAUGAGGAUCACCCAUGUAAAAA | 40.5 nM | 55 nM | – | – |
| UUGGGACAUGAGGAUCACCCAUGUCAGGAUAUCCCGGCCCGCCCGUGAGGGCGGGCCGGGAGAAGGGACCUUUG | 41 nM | 42.9 nM | – | – |
| CUUUUGUGAGGAUAUCAGUAGUUAAAUAAUAAAAUUACUACUGAGAAGGCACAUGAGGAUCACCCAUGUUCCUC | 36.4 nM | 201 nM | – | – |
| AUCAGCUCGUCAGGAUAUACGUCACUGCGUCAGCAGUGUGGUCAGAUCACAUGAGGAUCACCCAUGUAGAAGGGACGAGCUGAU | 28.6 nM | 549 nM | – | – |
| GUGCGUGGCUAGGAUAUUGAGGAGUUUAGUCAGCGAGAAGGAGCCACAUGAGGAUCACCCAUGUGGUGAAGCUC | 18.6 nM | 68.6 nM | – | – |
| AUCAUGUAAGGAUAUCUUACAUGUGACUUCGGUCACUGUUCAGAGAAGGUACAUGAGGAUCACCCAUGUAGAAC | 18.8 nM | 28.4 nM | – | – |
| AGCCUACAUGAGGAUCACCCAUGUCAGGAUAUCUCGCGACAUGUCAAGUUCACGUUGCAGAGAAGGGACUCGGG | 56.6 nM | 63.6 nM | – | – |
| UGAGCGACCACAGGAUAUACUUGGUAAGACCGAGUAGAAGGGUGGAAGAGCGUGCAGUGACAUGAGGAUCACCCAUGUGGUUGU | – | – | 215 nM | 77.5 nM |
| AACUGAGCCCAAGGAUAUCCUCACUUCCACUACAUGAGGAUCACCCAUGUCAGAUCGUCUGUGUAGGAGAAGGUGGUGUACAUG | – | – | 330 nM | 623 nM |
